ChEMBL document CHEMBL1145091, “Ring-expanded ("fat") nucleoside and nucleotide analogues exhibit potent in vitro activity against flaviviridae NTPases/helicases, including those of the West Nile virus, hepatitis C virus, and Japanese encephalitis virus” (J Med Chem, 2003)

How the values were obtained:
[1] = tested on: Hepatitis C virus; test: Tested for inhibition against 1.05 nM ATPase activity of hepatitis C virus (HCV) in presence of ATP adjusted to 1*10e-4 of Km of enzyme; type: functional, Hepacivirus hominis
Summary of the method: (§1)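 ATPase assay measuring 33Pi released from [γ-33P]ATP. Enzymes were 2 pmol WNV, 0.5 pmol HCV, 4 pmol JEV or 0.2 pmol Suv3(Δ1–159). The reaction ran in pH 7.5 Tris with 2 mM MgCl2 and 0.1 mg/mL BSA for 30 min at 30 °C and was stopped with activated charcoal; supernatant was scintillation-counted.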

[2] = tested on: West Nile virus; test: Tested for inhibition against 95 pM ATPase activity of west nile virus (WNV) in presence of ATP adjusted to 1*10e-4 of Km of enzyme; type: functional; summary of the method: as §1
[3] = Tested for inhibition against 42 pM ATPase activity of human NTPase/Helicase Suv3 (delta1-159) in presence of ATP adjusted to 1*10e-4 of Km of enzyme; type: functional; summary of the method: as §1
[4] = Tested for inhibition against 42 nM ATPase activity of human NTPase/Helicase Suv3 (delta1-159) in presence of ATP adjusted to 1*10e-5 of Km of enzyme; type: functional; summary of the method: as §1
[5] = tested on: Japanese encephalitis virus; test: Tested for inhibition against 2.35 nM ATPase activity of Japanese encephalitis virus (JEV) in presence of ATP adjusted to 1*10e-5 of Km of enzyme; type: functional; summary of the method: as §1
[6] = tested on: Japanese encephalitis virus; test: Tested for inhibition against […] ATPase activity of Japanese encephalitis virus (JEV) in presence of ATP adjusted to 1*10e-4 of Km of enzyme; type: functional; summary of the method: as §1
[7] = tested on: Hepatitis C virus; test: Tested for inhibition against 1.05 nM ATPase activity of hepatitis C virus (HCV) in presence of ATP adjusted to 1*10e-5 of Km of enzyme; type: functional, Hepacivirus hominis; summary of the method: as §1
[8] = tested on: West Nile virus; test: Tested for inhibition against 95 pM ATPase activity of west nile virus (WNV) in presence of ATP adjusted to 1*10e-5 of Km of enzyme; type: functional; summary of the method: as §1
[9] = tested on: Flavivirus; test: Tested for inhibition against Flaviviridae NTPase/helicase (NTPase/helicase Non structural protein 3); type: functional; conditions: Orthoflavivirus
[10] = tested on: Hepatitis B virus; test: Tested for inhibition against […] in cultured human hepatoblastoma 2.2.15 cells; type: functional, organism-based; conditions: HepG2 2.2.15
[11] = Tested for inhibition against Helicase activity of human NTPase/Helicase Suv3 (delta1-159) in presence of ATP adjusted to 4.2 uM and 4.7 pM of DNA substrate; type: functional
Summary of the method: (§2)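 Unwinding of a 32P 5'-end-labelled partial duplex (26-mer released strand on 40-mer template; DNA or RNA as per line, 4.7 pM nucleotide base), using purified NTPase/helicase (2 pmol WNV from infected Vero E6 medium; 0.5 pmol HCV or 4 pmol JEV NS3 domain, or 0.2 pmol Suv3(Δ1–159), E. coli-expressed). ATP was set at each enzyme's ATPase Km: WNV 9.5 μM, HCV 105 μM, JEV 235 μM, Suv3 4.2 μM. The reaction ran in pH 7.5 Tris with 2 mM MgCl2 for 30 min at 30 °C.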

[12] = tested on: West Nile virus; test: Tested for inhibition against Helicase activity of west nile virus (WNV) in presence of ATP adjusted to 9.5 uM and 4.7 pM of DNA substrate; type: functional; summary of the method: as §2
[13] = tested on: Japanese encephalitis virus; test: Tested for inhibition against Helicase activity of Japanese encephalitis virus (JEV) in presence of ATP adjusted to 235 uM and 4.7 pM of DNA substrate; type: functional; summary of the method: as §2
[14] = Tested for inhibition against Helicase activity of human NTPase/Helicase Suv3 (delta1-159) in presence of ATP adjusted to 4.2 uM and 4.7 pM of RNA duplex substrate; type: functional; summary of the method: as §2
[15] = tested on: Japanese encephalitis virus; test: Tested for inhibition against Helicase activity of Japanese encephalitis virus (JEV) in presence of ATP adjusted to 235 uM and 4.7 pM of RNA duplex substrate; type: functional; summary of the method: as §2
[16] = tested on: Hepatitis C virus; test: Tested for inhibition against Helicase activity of hepatitis C virus (HCV) in presence of ATP adjusted to 105 uM and 4.7 pM of DNA substrate; type: functional, Hepacivirus hominis; summary of the method: as §2
[17] = tested on: West Nile virus; test: Tested for inhibition against Helicase activity of west nile virus (WNV) in presence of ATP adjusted to 9.5 uM and 4.7 pM of RNA duplex substrate; type: functional; summary of the method: as §2
[18] = tested on: Hepatitis C virus; test: Tested for inhibition against Helicase activity of hepatitis C virus (HCV) in presence of ATP adjusted to 105 uM and 4.7 pM of RNA duplex substrate; type: functional, Hepacivirus hominis; summary of the method: as §2
[19] = tested on: Hepatitis C virus; test: Tested for activating effect of hepatitis C virus (HCV) in presence of ATP adjusted to 105 uM and 4.7 pM of DNA substrate; type: functional, Hepacivirus hominis; summary of the method: as §2
[20] = tested on: West Nile virus; test: Tested for activating effect of west nile virus (WNV) in presence of ATP adjusted to […] and 4.7 pM of DNA substrate; type: functional
[21] = Antimeasles activity determined; type: functional
[22] = tested on: Human rhinovirus sp.; test: Antirhino activity determined; type: functional, organism-based

Row | Structure (SMILES) | IC50 [11] [µM] | IC50 [12] [µM] | IC50 [13] [µM] | IC50 [14] [µM] | IC50 [15] [µM] | IC50 [16] [µM] | IC50 [17] [µM] | IC50 [18] [µM] | other results
1 | O=C1NNC(=O)C2C(N=CN2C2O[C@H](COP(=O)(O)OP(=O)(O)OP(=O)(O)O)[C@@H](O)[C@H]2O)N1 (some centres undefined) |  |  |  |  |  |  |  |  | Ki [1]: 1.7 µM; Ki [2]: 2.9 µM; Ki [3]: 45 µM; IC50 [4]: 125 µM; IC50 [5]: 40 µM; Ki [6]: 15 µM; IC50 [7]: 1.5 µM; IC50 [8]: 4 µM
2 | NC1=NC(=O)C2C(N=CN2[C@@H]2O[C@H](CO)C(O)[C@H]2O)C(=O)N1 (single isomer, unassigned) |  |  |  |  |  |  |  |  | IC50 [9]: > 500 µM; IC50 [10]: 0.13 µM
3 | N=C1N=C(N)N=C(N)C2N=CN(C3O[C@@H](COP(=O)(O)OP(=O)(O)OP(=O)(O)O)[C@H](O)[C@@H]3O)C12 (some centres undefined) |  |  |  |  |  |  |  |  | Ki [1]: 0.2 µM; Ki [2]: 0.38 µM; Ki [3]: 15 µM; IC50 [4]: 40 µM; IC50 [5]: 12 µM; Ki [6]: 3.5 µM; IC50 [7]: 0.55 µM; IC50 [8]: 0.15 µM
4 | Nc1nc(=O)c2c(ncn2[C@@H]2C[C@H](O)[C@@H](CO)O2)c(=O)[nH]1 | 28 | 25 | 13 | 150 | 2 | 7 | 5.7 | > 500 | 
5 | O=C1NNC(=O)C2C(N=CN2C2O[C@H](CO)C(O)[C@H]2O)N1 (single isomer, unassigned) | > 500 | > 500 | > 500 |  |  | > 500 |  |  | 
6 | NC1=NC(=O)C2C(N=CN2[C@H]2CC(O)[C@@H](CO)O2)C(=O)N1 (single isomer, unassigned) | > 500 | > 500 | > 500 |  |  |  |  |  | ED200 [19]: 100 µM
7 | O=C1NC2C(N=CN2Cc2ccccc2)C(=O)N(Cc2ccccc2)N1 (centres undefined) | > 500 | 3.5 | > 500 | > 500 | > 500 | > 500 | > 500 | > 500 | 
8 | NC1=NC(=O)C2N=CNC2C(=O)N1 (centres undefined) |  | > 500 | > 500 | 500 | > 500 | > 500 | 220 | 200 | 
9 | N=C1N=C(N)N=C(N)C2N=CN(C3O[C@@H](CO)[C@H](O)[C@@H]3O)C12 (some centres undefined) | > 500 | > 500 | > 500 |  |  | > 500 |  |  | 
10 | NC1=NC(=O)C2C(N=CN2[C@H]2O[C@H](CO)[C@@H](O)[C@H]2O)C(=O)N1 (some centres undefined) | > 500 |  | > 500 | 3.5 | 4.5 |  | 220 | 12 | ED200 [19]: 150 µM; ED200 [20]: 60 µM
11 | NC1=NC(=O)C2C(N=CN2COCCO)C(=O)N1 (centres undefined) |  | > 500 | > 500 |  |  | > 500 |  |  | 
12 | NC1=NC(=O)C2C(N=C(c3ccccc3)N2C2O[C@H](CO)C(O)[C@H]2O)C(=O)N1 (single isomer, unassigned) |  |  |  |  |  |  |  |  | IC50 [21]: 0.5 µM; IC50 [22]: 6.7 µM
13 | NC1=NC(=O)C2C(N=CN2COCCOCc2ccccc2)C(=O)N1 (centres undefined) | 5 | 5.7 | 150 | 6 | > 500 | 11 | 3.3 | 5.5 | 
14 | CO[C@@H]1[C@H](O)[C@@H](CO)O[C@H]1n1cnc2c(=O)[nH]c(N)nc(=O)c21 | > 500 | > 500 | > 500 |  |  |  |  |  | ED200 [19]: 350 µM
15 | CO[C@@H]1[C@H](O)[C@@H](CO)O[C@H]1n1cnc2c(=O)[nH][nH]c(=O)c21 | > 500 | 30 | > 500 |  |  | 450 |  |  | 
16 | O=C1NC2N=CNC2C(=O)N(Cc2ccccc2)N1 (centres undefined) | > 500 | 1.3 | > 500 | > 500 | > 500 | > 500 | > 500 | > 500 | 
17 | NC1=NC(=O)C2C(N=CN2CCOCP(=O)(O)O)C(=O)N1 (centres undefined) | > 500 | 500 | > 500 |  |  | 200 |  |  | 
